Measured values taken from ChEMBL document CHEMBL1145465, “PhoU is a persistence switch involved in persister formation and tolerance to multiple antibiotics and stresses in Escherichia coli” (2007).

How the values were obtained:
Assay type in all cases: functional
[1] = tested on: Escherichia coli; test: Antibacterial activity against Escherichia coli K12 containing deletion deltaphoU mutant assessed as cell count in stationary phase at 3 ug/ml after 1 day
In short: (§1)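 Log-phase or stationary-phase cultures of the ΔphoU deletion mutant (Datsenko–Wanner construction) were exposed to norfloxacin 3 μg/ml in MOPS minimal medium, pH 5.0, at 37°C without shaking, for up to 10 days. Sampled aliquots were washed in saline and plated on LB agar for CFU/ml.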

[2] = tested on: Escherichia coli; test: Antibacterial activity against Escherichia coli K12 mutant JHU313 containing plasmid vector at 4 ug/ml after 48 hrs by disc diffusion method
In short: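 Kirby-Bauer paper-disc assay: log-phase E. coli (10⁸ bacteria) grown in LB broth, spread on LB agar for confluent growth; 7 mm nitrocellulose discs soaked with antibiotic solution at the listed concentration (μg/ml) placed on surface; incubated 37°C for 48 h; diameter of growth-inhibition zone measured in mm. Strain is the phoU transposon mutant transformed by electroporation with empty vector control.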

[3] = tested on: Escherichia coli; test: Antibacterial activity against Escherichia coli K12 containing PhoU mutant assessed as cell count in stationary phase at 3 ug/ml after 5 hrs
In short: (§2)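 Log-phase or stationary-phase cultures were exposed to ampicillin (100 μg/ml) or norfloxacin (3 μg/ml) in MOPS minimal medium, pH 5.0, at 37°C without shaking, for 5 h to 10 days. Aliquots were saline-washed and plated on LB for CFU/ml.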

[4] = tested on: Escherichia coli; test: Antibacterial activity against Escherichia coli K12 PhoU wild type W3110 at 0.1 ug/ml after 48 hrs by disc diffusion method
In short: (§3)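 Kirby-Bauer disc assay. Log-phase LB culture (10⁸ bacteria) was spread for confluent growth on LB agar. 7 mm nitrocellulose discs soaked in antibiotic at the listed concentrations were laid on the agar. Inhibition zone diameter (mm) was measured after 48 h at 37°C.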

[5] = tested on: Escherichia coli; test: Antibacterial activity against Escherichia coli K12 PhoU wild type W3110 assessed as cell count in log phase at 3 ug/ml after 10 days; in short: as §2
[6] = tested on: Escherichia coli; test: Antibacterial activity against Escherichia coli K12 mutant JHU313 at 0.1 ug/ml after 48 hrs by disc diffusion method
In short: (§4)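 Kirby-Bauer disc assay: log-phase LB culture was spread on LB agar for confluent growth. 7-mm nitrocellulose discs were soaked in antibiotic at the listed concentration and placed on the agar. After 48 h at 37°C, the diameter of the inhibition zone was measured in mm.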

[7] = tested on: Escherichia coli; test: Antibacterial activity against Escherichia coli K12 mutant JHU313 at 0.5 ug/ml after 48 hrs by disc diffusion method; in short: as §4
[8] = tested on: Escherichia coli; test: Antibacterial activity against Escherichia coli K12 PhoU wild type W3110 at 0.5 ug/ml after 48 hrs by disc diffusion method; in short: as §3
[9] = tested on: Escherichia coli; test: Antibacterial activity against Escherichia coli K12 mutant JHU313 at 2 ug/ml after 48 hrs by disc diffusion method; in short: as §4
[10] = tested on: Escherichia coli; test: Antibacterial activity against Escherichia coli K12 containing deletion deltaphoU mutant assessed as cell count in stationary phase at 3 ug/ml after 1 week; in short: as §1
[11] = tested on: Escherichia coli; test: Antibacterial activity against Escherichia coli K12 containing PhoU mutant assessed as cell count in stationary phase at 3 ug/ml after 3 days; in short: as §2
[12] = tested on: Escherichia coli; test: Antibacterial activity against Escherichia coli K12 containing PhoU mutant assessed as cell count in stationary phase at 3 ug/ml after 10 days; in short: as §2
[13] = tested on: Escherichia coli; test: Antibacterial activity against Escherichia coli K12 containing PhoU mutant assessed as cell count in stationary phase at 3 ug/ml after 1 week; in short: as §2
[14] = tested on: Escherichia coli; test: Antibacterial activity against Escherichia coli K12 containing deletion deltaphoR mutant assessed as cell count in log phase at 100 ug/ml after 24 hrs
In short: (§5)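 Wild-type W3110-derived deletion mutants were made by the Datsenko–Wanner method. Log-phase or stationary-phase cultures were exposed to ampicillin 100 μg/ml in MOPS minimal medium at pH 5.0, at 37°C without shaking. Aliquots were taken at set times, washed in saline and plated on LB for viable CFU/ml.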

[15] = tested on: Escherichia coli; test: Antibacterial activity against Escherichia coli K12 mutant JHU313 containing plasmid vector at 100 ug/ml after 48 hrs by disc diffusion method; in short: as §4
[16] = tested on: Escherichia coli; test: Antibacterial activity against Escherichia coli K12 containing deletion deltaphoU mutant assessed as cell count in stationary phase at 100 ug/ml after 5 hrs; in short: as §5
[17] = tested on: Escherichia coli; test: Antibacterial activity against Escherichia coli K12 PhoU wild type W3110 assessed as cell count in stationary phase at 100 ug/ml after 3 days; in short: as §2
[18] = tested on: Escherichia coli; test: Antibacterial activity against Escherichia coli K12 PhoU wild type W3110 assessed as cell count in stationary phase at 100 ug/ml after 10 days
In short: (§6)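 Log-phase or stationary-phase cultures exposed to ampicillin 100 μg/ml in MOPS minimal medium (pH 5.0) at 37°C without shaking, for 5 h up to 10 days. Aliquots were taken at each time point, washed in saline and plated on LB plates for viable CFU/ml.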

[19] = tested on: Escherichia coli; test: Antibacterial activity against Escherichia coli K12 mutant JHU313 at 6 ug/ml after 48 hrs by disc diffusion method; in short: as §4
[20] = tested on: Escherichia coli; test: Antibacterial activity against Escherichia coli K12 containing PhoU mutant assessed as cell count in stationary phase at 100 ug/ml after 1 day; in short: as §2
[21] = tested on: Escherichia coli; test: Antibacterial activity against Escherichia coli K12 containing PhoU mutant assessed as cell count in stationary phase at 100 ug/ml after 5 hrs; in short: as §2
[22] = tested on: Escherichia coli; test: Antibacterial activity against Escherichia coli K12 containing deletion deltaphoB mutant assessed as cell count in log phase at 100 ug/ml after 5 hrs
In short: (§7)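 Deletion mutants were made by the Datsenko–Wanner method. Log-phase or stationary-phase cultures were exposed to ampicillin at 100 μg/ml. CFU/ml was determined at the start and after 5, 24 and 72 h of exposure.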

[23] = tested on: Escherichia coli; test: Antibacterial activity against Escherichia coli K12 PhoU wild type W3110 assessed as cell count in stationary phase at 100 ug/ml after 5 days; in short: as §6
[24] = tested on: Escherichia coli; test: Antibacterial activity against Escherichia coli K12 PhoU wild type W3110 assessed as cell count in log phase at 100 ug/ml after 5 hrs; in short: as §6
[25] = tested on: Escherichia coli; test: Antibacterial activity against Escherichia coli K12 PhoU wild type W3110 at 25 ug/ml after 48 hrs by disc diffusion method
In short: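 Kirby-Bauer disc assay. Log-phase LB broth culture (10⁸ bacteria) was spread on LB agar for confluent growth. 7 mm nitrocellulose discs soaked in antibiotic solution at the listed concentration were placed on the agar. Inhibition zone diameter (mm) was measured after 48 h at 37°C.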

[26] = tested on: Escherichia coli; test: Antibacterial activity against Escherichia coli K12 containing deletion deltaphoBR mutant assessed as cell count in stationary phase at 100 ug/ml after 24 hrs; in short: as §7
[27] = tested on: Escherichia coli; test: Antibacterial activity against Escherichia coli K12 containing deletion deltaphoB mutant assessed as cell count in stationary phase at 100 ug/ml after 24 hrs; in short: as §7
[28] = tested on: Escherichia coli; test: Antibacterial activity against Escherichia coli K12 containing deletion deltaphoB mutant assessed as cell count in log phase at 100 ug/ml after 24 hrs; in short: as §7
[29] = tested on: Escherichia coli; test: Antibacterial activity against Escherichia coli K12 containing PhoU mutant assessed as cell count in log phase at 100 ug/ml after 5 hrs; in short: as §2
[30] = tested on: Escherichia coli; test: Antibacterial activity against Escherichia coli K12 PhoU wild type W3110 assessed as cell count in stationary phase at 100 ug/ml after 5 hrs; in short: as §6

CCn1cc(C(=O)O)c(=O)c2cc(F)c(N3CCNCC3)cc21 [NORFLOXACIN]
CFU [1]: 2 10^8/ml | inhibition zone (IZ) [2]: 44 mm | CFU [3]: 3 10^8/ml | inhibition zone (IZ) [4]: 24 mm | CFU [5]: 0 mL⁻¹ | inhibition zone (IZ) [6]: 28 mm | inhibition zone (IZ) [7]: 30 mm | inhibition zone (IZ) [8]: 27 mm | inhibition zone (IZ) [9]: 34 mm | CFU [10]: 0 mL⁻¹ | CFU [11]: 2 10^5/ml | CFU [12]: 0 mL⁻¹ | CFU [13]: 0 mL⁻¹

CC1(C)S[C@@H]2[C@H](NC(=O)[C@H](N)c3ccccc3)C(=O)N2[C@H]1C(=O)O [AMPICILLIN]
CFU [14]: 1 10^2/ml | inhibition zone (IZ) [15]: 45 mm | CFU [16]: 2 10^8/ml | CFU [17]: 1 10^8/ml | CFU [18]: 2 10^5/ml | inhibition zone (IZ) [19]: 30 mm | CFU [20]: 1 10^7/ml | CFU [21]: 2 10^8/ml | CFU [22]: 6 10^3/ml | CFU [23]: 3 10^7/ml | CFU [24]: 3 10^3/ml | inhibition zone (IZ) [25]: 28 mm | CFU [26]: 1.7 10^9/ml | CFU [27]: 1.8 10^9/ml | CFU [28]: 1 10^2/ml | CFU [29]: 20 mL⁻¹ | CFU [30]: 5 10^9/ml
